# Results as given in publication PMC7593347 (International Journal for Parasitology: Drugs and Drug …, 2020).
# Like-named read-outs stand apart in the source and are kept apart here.
# Assays:
# [1] = tested on: HCT-8 cells; experiment: Cytotoxicity to HCT-8 cells; type: cell-based, human; details: read-out: Host cell IC50
# [2] = tested on: C. parvum; type: cell-based, Cryptosporidium parvum; details: for Parasite inhibition (%): C. parvum, 5 μM, HCT-8 cells, compound present from inoculation, 48 h; for inhibition at 5 µM: Cryptosporidium parvum, HCT-8, 48 h, read-out: Parasite inhibition (%)
# [3] = tested on: C. parvum HNJ-1 strain; experiment: Initial epigenetic library compound screening for C. parvum; type: cell-based, Cryptosporidium parvum; details: for Parasite inhibition (%) (primary screening): 5 μM, 48 h, HCT-8 cells, vs DMSO, single experiment, single replicate; for inhibition at 5 µM: Cryptosporidium parvum, HCT-8, 48 h, read-out: Parasite inhibition (%) (primary screening)
# [4] = tested on: T. gondii RH-2F; experiment: T. gondii growth assay; type: cell-based, Toxoplasma gondii; details: 5 μM, positive control, HFF cells, 48 h
# [5] = tested on: C. parvum; details: ref Darkin-Rattray et al., 1996; cited from earlier work
# [6] = tested on: acetylated histone H3K9 of C. parvum sporozoites; experiment: Acetylated histone in extracellular parasites; type: cell-based, Cryptosporidium parvum; details: Fig. 4A, 10 μM, incubation 30 min
# [7] = tested on: C. parvum; details: 100 or 200 mg/kg; ref Theodos et al., 1998; cited from earlier work
# [8] = tested on: C. parvum; details: read-out: IC50 against C. parvum, ref Bessoff et al., 2013, cited from earlier work
# [9] = tested on: C. parvum; experiment: C. parvum growth when compound is added after invasion of host cells; type: cell-based, Cryptosporidium parvum; details: 5 μM added after 3 h invasion, further 45 h, compared with DMSO control
# Procedure, shortened: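 HCT-8 cells (2 × 10^4/well) grown 24 h, infected with 5 × 10^4 HNJ-1 oocysts in RPMI-1640 for 3 h; test compound (5 μM) or DMSO then added for 45 h; nitazoxanide 5 μM as control. Methanol-fixed, BSA-blocked, Sporo-Glo stained; 42 fields/well imaged at 20×, parasites and nuclei counted automatically; relative to DMSO. Triplicate wells, three independent experiments.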
Compound,"IC50 ([1]; HCT-8 cells, 48 h)",Parasite inhibition (%) [2],Parasite inhibition (%) (primary screening) [3],"IC50 ([1]; Homo sapiens, HCT-8, 48 h)",inhibition at 5 µM [2],inhibition at 5 µM [3],also measured
O=C1c2ccccc2C(=O)c2c(NCCc3ccc(O)cc3)ccc(NCCc3ccc(O)cc3)c21 [BML-266],51.2 ± 0.6 µM,64.7 ± 3.9%,97%,,,,
CC(/C=C/C(=O)NO)=C\[C@@H](C)C(=O)c1ccc(N(C)C)cc1 [TrichostatinA],1.6 ± 0.1 µM,75.7 ± 0.8%,76%,,,,
O=C(/C=C/C#Cc1cccc(NS(=O)(=O)c2ccccc2)c1)NO [Oxamflatin],,,,2.5 ± 0.1 µM,49.8 ± 4%,100%,
CCc1nc(N)nc(N)c1-c1ccc(Cl)cc1 [pyrimethamine],,,,,,,growth of T. gondii [4]: completely inhibited
CC(=O)Nc1ccc(C(=O)Nc2ccccc2N)cc1 [CI-994],,no effect on growth inhibition,,24.6 ± 2.4 µM,-15.7 ± 8.4%,88%,
CCC(=O)CCCCC[C@@H]1NC(=O)[C@H]2CCCCN2C(=O)[C@H]([C@@H](C)CC)NC(=O)[C@H](Cc2cn(OC)c3ccccc23)NC1=O [Apicidin],,,,1.5 ± 0.1 µM,83.5 ± 1.4%,83%,minimum concentration at which all C. parvum growth was inhibited [5]: 45 µM
O=Nc1ccc(O)c2ncccc12 [NSC-3852],36.7 ± 1 µM,64.4 ± 0.4%,88%,,,,
CN(C)c1ccc(C(=O)NCCCCCCC(=O)NO)cc1 [M-344],2.3 ± 0.2 µM,71.3 ± 1.7%,71%,,,,
CC(=O)Oc1ccccc1C(=O)Nc1ncc([N+](=O)[O-])s1 [nitazoxanide],,,,,,,Density of bands of H3K9Ac/H3 normalized by the loading control [6]: increased; reduction of the parasite in C. parvum-infected SCID mice [7]: ineffective; IC50 [8]: 3.7 µM; IC50 ([8]; listed as Nitazoxanide): ~3.7 µM; relative number of C. parvum [9]: 44.9 ± 7.3%
O=C(CCCCCN1C(=O)c2cccc3cccc(c23)C1=O)NO [Scriptaid],,did not inhibit the growth,,11.9 ± 1.3 µM,4 ± 5.7%,10%,
